Experimental data as given in paper PMC8286830 (Biochemical Journal, 2021).
Several values for one entry are separate records, joined by “and”; a condition that tells them apart may be missing. Equal entries are not always repeated. Entries after “also recorded” stand apart in the source; their conditions may differ.

Assays:
TgCEN1 [1] = assay: DLS particle size of TgCEN1; format: physicochemical, Toxoplasma gondii
TgCEN1 [2] = assay: DLS thermal ramping of TgCEN1; format: physicochemical, Toxoplasma gondii; conditions: 5 µM protein, 1 mM CaCl2, pH 7.5
In short: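 Full-length recombinant protein (E. coli Rosetta) at 5 µM with 1 mM CaCl2 in 20 mM Tris–HCl, 20 mM KCl pH 7.5, clarified by centrifugation. Temperature stepped from 15 to 45°C in 1°C increments, with DLS size measured at each step. Z-average (intensity-weighted mean hydrodynamic size) recorded; midpoint from logistic fit.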

TgCEN1 [3] = assay: Turbidimetry at 340 nm, TgCEN1 self-assembly; format: physicochemical, Toxoplasma gondii
In short: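 Full-length protein (E. coli Rosetta) at 20 µM in 20 mM Tris–HCl, 20 mM KCl pH 7.5, 37°C, A340 recorded versus time. Run with 1 mM CaCl2, with 1 mM EGTA, or with EGTA added to Ca2+-saturated protein. Ca2+ series 5–2000 µM, read at 25 min versus metal/protein ratio. Also varied: temperature 4–45°C, protein 5–50 µM, KCl 0–150 mM, and 600 µM ANS.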

[4] = via N-terminal EF-hands, in vitro; cited from earlier work
Δ21TgCEN1 [5] = target: T1, Δ21TgCEN1 (Toxoplasma gondii, UniProt A0A125YHX7); assay: DLS particle size / count rate of Δ21TgCEN1; format: physicochemical; conditions: all other conditions: temperature, protein concentration, KCl, ANS
T1 sequence (A0A125YHX7 22-169): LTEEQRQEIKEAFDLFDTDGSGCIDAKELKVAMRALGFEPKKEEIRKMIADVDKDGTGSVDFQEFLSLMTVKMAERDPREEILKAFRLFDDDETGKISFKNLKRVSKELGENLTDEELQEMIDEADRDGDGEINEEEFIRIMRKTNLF
In short: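 Recombinant tag-free Δ21TgCEN1 from E. coli Rosetta (Ni affinity, TEV cleavage). For DLS, 10 µM protein in 20 mM Tris–HCl, 20 mM KCl pH 7.5 with 1 mM CaCl2 at 37°C was spun at 21 000 g for ≥30 min, then measured before and after adding 50 µM N21 peptide. Diameter was reported as number distribution. In parallel, A340 turbidity of 20 µM protein was followed over time.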

Δ21TgCEN1 [6] = target: T1, Δ21TgCEN1; assay: Turbidimetry at 340 nm, Δ21TgCEN1; format: physicochemical
In short: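 Construct lacking residues 1–21 (E. coli Rosetta) at 20 µM in 20 mM Tris–HCl, 20 mM KCl pH 7.5, 1 mM CaCl2, 37°C. A340 followed over time, before and after adding 50 µM synthetic N-terminal peptide (residues 1–21). Peptide alone with CaCl2 run as a control trace.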

N-TgCEN1 [7] = assay: DLS particle size of N-TgCEN1; format: physicochemical, Toxoplasma gondii; conditions: 10 µM
In short: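 Domains produced in E. coli Rosetta: N-domain residues 1–94 and C-domain 95–169. […] 10 µM protein in 20 mM Tris–HCl pH 7.5, 1 mM CaCl2, at selected KCl concentrations or with 600 µM ANS. Samples centrifuged at 21 000 g for ≥30 min; filtered buffers. Hydrodynamic diameter reported as number distribution (633 nm laser, 173°).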

N-TgCEN1 [8] = assay: Turbidimetry at 340 nm, N-TgCEN1; format: physicochemical, Toxoplasma gondii; conditions: 20 µM, 1 mM CaCl2, 20 mM KCl pH 7.5, 37°C
In short: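 Recombinant N-domain (1–94) or C-domain (95–169), Ni-affinity purified. A340 followed over time in a 1 cm cuvette. Standard conditions: 20 µM protein, 20 mM Tris–HCl, 20 mM KCl pH 7.5, 1 mM CaCl2, 37°C. Conditions also varied: CaCl2 0–2 mM, temperature 4–45°C, protein 5–50 µM, KCl 0–150 mM, or 600 µM ANS added.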

B1: TgCEN1: centrin isoform 1 from Toxoplasma gondii, full-length, overexpressed in E. coli (protein)
chain: MHSRKGASSLPRGRGAGKKTELTEEQRQEIKEAFDLFDTDGSGCIDAKELKVAMRALGFEPKKEEIRKMIADVDKDGTGSVDFQEFLSLMTVKMAERDPREEILKAFRLFDDDETGKISFKNLKRVSKELGENLTDEELQEMIDEADRDGDGEINEEEFIRIMRKTNLF
- hydrodynamic diameter (TgCEN1 [1]; 10 µM, 1 mM CaCl2, 20 mM Tris–HCl, 20 mM KCl pH 7.5, 37°C, DLS number distribution, no additive): 570 ± 5 nm and ~570 nm
- number-averaged hydrodynamic diameter (TgCEN1 [1]; 10 µM, absence of Ca^2+ (1 mM EGTA), 20 mM Tris–HCl, 20 mM KCl pH 7.5, 37°C, DLS number distribution): 7.54 ± 0.01 nm
- association state (TgCEN1 [1]; 150 mM KCl, 1 mM CaCl2, 37°C): monomeric in solution
- hydrodynamic diameter (TgCEN1 [1]; high ionic strength (KCl), 20 mM Tris–HCl pH 7.5, 1 mM CaCl2, 37°C): ~7 nm
- hydrodynamic diameter (TgCEN1 [1]; low salt concentrations, 20 mM Tris–HCl pH 7.5, 1 mM CaCl2, 37°C): 600–800 nm
- z-average hydrodynamic diameter (TgCEN1 [2]; 15°C): ~230 nm
- z-average hydrodynamic diameter (TgCEN1 [2]; 45°C): ~470 nm
- self-assembly at high ionic strength (turbidity at 340 nm) (TgCEN1 [3]; 0–150 mM KCl, 20 mM Tris–HCl pH 7.5, 1 mM CaCl2, 37°C): clear inhibition of self-assembly process at high ionic strength
- turbidity at 340 nm (TgCEN1 [3]; 20 µM, 1 mM CaCl2, 20 mM Tris–HCl, 20 mM KCl pH 7.5, 37°C): clear increase in turbidity
- turbidity at 340 nm (TgCEN1 [3]; EGTA added to Ca^2+-saturated TgCEN1, 20 µM, pH 7.5, 37°C): significantly reduced
- turbidity change on Mg^2+ addition (TgCEN1 [3]; Mg^2+ up to 10 mM, data not shown): No changes in the turbidity profiles
- self-assembly rate and plateau (turbidity at 340 nm) (TgCEN1 [3]; increasing TgCEN1 concentration (5–50 µM), 1 mM CaCl2, 37°C): faster self-assembly process and a higher plateau
- self-assembly rate and plateau (turbidity at 340 nm) (TgCEN1 [3]; increasing temperature (4–45°C), 1 mM CaCl2): increase in the slope of the growth phase at 340 nm and a higher plateau
- light scattering below threshold concentration (TgCEN1 [3]; protein concentrations less than 5 µM): Low light scattering
- Ca^2+ ions bound [4]: two Ca^2+ ions; also recorded: two high affinity Ca^2+-binding sites in the N-lobe

B2: Δ21TgCEN1: truncated variant of TgCEN1 lacking the first 21 residues (22–169) (protein)
chain: LTEEQRQEIKEAFDLFDTDGSGCIDAKELKVAMRALGFEPKKEEIRKMIADVDKDGTGSVDFQEFLSLMTVKMAERDPREEILKAFRLFDDDETGKISFKNLKRVSKELGENLTDEELQEMIDEADRDGDGEINEEEFIRIMRKTNLF
- turbidity or size distribution changes (Δ21TgCEN1 [5]): No changes in turbidity or size distribution
- turbidity at 340 nm (Δ21TgCEN1 [6]; 1 mM CaCl2, same conditions as full-length (20 µM, 37°C, pH 7.5)): no changes in turbidity at 340 nm
- self-assembly process (Δ21TgCEN1 [6]; removal of the first 21 residues, Ca^2+): completely abolished

B3: N-TgCEN1: N-terminal domain of TgCEN1, 1–94 aa (protein)
chain: MHSRKGASSLPRGRGAGKKTELTEEQRQEIKEAFDLFDTDGSGCIDAKELKVAMRALGFEPKKEEIRKMIADVDKDGTGSVDFQEFLSLMTVKM
modifications: left off: His tag (from the Nickel affinity chromatography), end not stated, cleaved
- particle diameter (N-TgCEN1 [7]; 1 mM CaCl2, 20 mM Tris–HCl, 20 mM KCl pH 7.5): 250 ± 1 nm
- association at high ionic strength (N-TgCEN1 [7]; selected KCl concentrations, 1 mM CaCl2, DLS): inhibition of association process
- turbidity at 340 nm (N-TgCEN1 [8]): no turbidity changes at 340 nm
